Results: ChEMBL document CHEMBL5252566, “Antioxidant mechanisms and products of four 4',5,7-trihydroxyflavonoids with different structural types” (RSC Med Chem, 2023)

Experiments:
Assay type in all cases: functional
[1] = Antioxidant activity assessed as DPPH radical scavenging activity incubated for 30 mins under dark condition by microplate reader analysis
How it was run: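 The radical solution is made from […] methanol solution and mixed with sample dissolved in methanol (ultrasonication at 40 °C). Incubation is 30 min dark at room temperature with read-out at A519. % scavenging vs no-sample blank; IC50 (final concentration giving 50% scavenging) from dose–response curve by linear regression, mean ± SD (n = 3).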

[2] = Antioxidant activity assessed as oxygen scavenging activity measured every 30 sec for 5 min by UV-vis spectrophotometer analysis
How it was run: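 Superoxide generation uses pyrogallol autoxidation: sample plus pyrogallol (60 mM stock in 1 mM HCl) in 0.05 M Tris-HCl, pH 7.4. A325 is recorded every 30 s for 5 min. Scavenging comes from the absorbance increase over 5 min relative to no-sample control; IC50 from dose–response curve, mean ± SD (n = 3).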

[3] = Antioxidant activity assessed as ABTS radical cation scavenging activity incubated for 10 mins under dark condition by microplate reader analysis
How it was run: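 ABTS˙+ is generated from 7.4 mM (NH4)2ABTS and 2.6 mM K2S2O8 solutions mixed 1:1 and kept dark at 27 °C for 12 h. It is diluted about 1:20 with water, then mixed with methanolic samples for 10 min dark at 27 °C and read at A734. % scavenging vs no-sample blank; IC50 from dose–response curve by linear regression, mean ± SD (n = 3).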

HT-22 [4] = assay: Antioxidant activity in mouse HT-22 cells assessed as OH scavenging activity by chromogenic analysis; parameters: concentration or dose not given beside the values
HT-22 [5] = assay: Antioxidant activity in mouse HT-22 cells assessed as OH scavenging activity measured for 24 hrs by CCK-8 analysis
How it was run: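 HT22 cells are grown in DMEM/10% FBS at 37 °C, 5% CO2, seeded at 1 × 10^4 per well and left to adhere for 24 h. They are pretreated with sample at 50 μM final for 24 h (model group: medium), then exposed to Fenton reagent (200 μM H2O2 + 200 μM FeCl2) for 24 h. Medium is removed and CCK-8 added for 2 h; survival from A450, five wells per sample.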

## Cc1c(C)c2c(c(C)c1O)CCC(C)(C(=O)O)O2 (centres undefined) [TROLOX]
[1]
  IC50: 19.8 µM
[2]
  IC50: 963 µM
[3]
  IC50: 10.3 µM

## O=C1O[C@H]([C@@H](O)CO)C(O)=C1O [ASCORBIC ACID]
HT-22 [4]
  Activity: 84.27%

## O=c1c(-c2ccc(O)cc2)coc2cc(O)cc(O)c12 [GENISTEIN]
HT-22 [4]
  Activity: 36.39%
[1]
  IC50: 1230 µM
HT-22 [5]
  Activity: 68.54%
[2]
  IC50: 88.8 µM
[3]
  IC50: 10.2 µM

## O=C1C[C@@H](c2ccc(O)cc2)Oc2cc(O)cc(O)c21 [NARINGENIN]
HT-22 [4]
  Activity: 33.85%
[1]
  IC50: 1730 µM
HT-22 [5]
  Activity: 80.65%
[2]
  IC50: 24.2 µM
[3]
  IC50: 13 µM

## O=c1c(O)c(-c2ccc(O)cc2)oc2cc(O)cc(O)c12 [KAEMPFEROL]
HT-22 [4]
  Activity: 74.46%
[1]
  IC50: 15.5 µM
HT-22 [5]
  Activity: 69.4%
[2]
  IC50: 81.6 µM
[3]
  IC50: 4.73 µM

## O=c1cc(-c2ccc(O)cc2)oc2cc(O)cc(O)c12 [APIGENIN]
HT-22 [4]
  Activity: 33.26%
[1]
  IC50: 2760 µM
HT-22 [5]
  Activity: 73.32%
[2]
  IC50: 68.9 µM
[3]
  IC50: 18.2 µM
